Tests used:
SH-SY5Y cells [1] = assay: Aβ1-42 amyloid toxicity assay, CCK-8; type: cell-based, human
Method in brief: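 Human neuroblastoma SH-SY5Y cells in MEM-F12 (1:1) with 15% FBS, at 37 °C and 5% CO2, grown to 70% confluence. Monomer-rich Aβ1-42 (HFIP-treated, sonicated) added at 20 μM with or without varying test compound concentrations, ± I3MT3, for 24 h; scrambled Aβ peptide as control. CCK-8 added for 3 h at 37 °C, absorbance at 450 nm. One-way ANOVA with Tukey test.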

SH-SY5Y cells [2] = assay: Hydrogen peroxide cytotoxicity, SRB assay; type: cell-based, human; conditions: in the presence of I3MT3
Method in brief: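 SH-SY5Y cells (MEM-F12, 15% FBS, 37 °C, 5% CO2) exposed to 100 μM H2O2 ± test compound ± I3MT3 for 24 h at 37 °C. Fixed with 10% TCA for 1 h at 4 °C, washed, then stained 1 h at room temperature with 0.04% w/v SRB in 1% acetic acid. Washed with 1% acetic acid, dried, dye dissolved in 10 mM Tris base (pH 10.5), A510 read. One-way ANOVA with Tukey test.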

[3] = DPPH radical scavenging assay; type: biochemical; conditions: read-out: IC50, DPPH radical scavenging; DPPH 150 μM, 30 min, room temperature
Method in brief: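 Test compound at various concentrations incubated with DPPH (150 μM in 80% ethanol) for 30 min at room temperature. Radical scavenging read as absorbance at 517 nm.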

SMILES	effect of 3MST inhibitor on protective effect of sulfanegen against Aβ1-42 toxicity (SH-SY5Y cells [1]; Aβ1-42 20 μM + sulfanegen + I3MT3)	exacerbation of Aβ1-42 cytotoxicity, rise over Aβ1-42 alone (SH-SY5Y cells [1]; in the presence of I3MT3)	exacerbation of H2O2 cytotoxicity, rise over H2O2 alone (SH-SY5Y cells [2])	IC50 [3]
Cc1cc(=O)[nH]c(SCC(=O)c2cccc3ccccc23)n1 [I3MT3]	completely abolished	10%	20%	–
O=C1O[C@H]([C@@H](O)CO)C(O)=C1O [ascorbic acid]	–	–	–	141 µM
